Data: ChEMBL document CHEMBL4257550, “Novel hybrids derived from aspirin and chalcones potently suppress colorectal cancer in vitro and in vivo” (Medchemcomm, 2018)
Calls of active or inactive are those of the source. No cut-off for these calls is given here.

Experiments:
HCT-8 [1] = test: Antiproliferative activity against human HCT8 cells after 72 hrs by MTT assay; assay type: functional, cell-based; details: HCT-8, 72 h
Summary of the method: (§1)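 HCT-8, DLD-1 and CCD841 cells seeded in 96-well plates, exposed to vehicle or compound for 72 h. MTT (5 mg/mL in PBS) added for a further 4 h, formazan dissolved in DMSO, absorbance read at 570 nm. IC50 taken as the concentration inhibiting 50% of proliferation; mean ± SD of three independent experiments.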

DLD-1 [2] = test: Antiproliferative activity against human DLD1 cells after 72 hrs by MTT assay; assay type: functional, cell-based; details: DLD-1, 72 h; summary of the method: as §1
HCT-8 [3] = test: Antiproliferative activity against human HCT8 cells after 72 hrs in presence of ASA by MTT assay; assay type: functional, cell-based; details: HCT-8, 72 h; summary of the method: as §1
DLD-1 [4] = test: Antiproliferative activity against human DLD1 cells after 72 hrs in presence of ASA by MTT assay; assay type: functional, cell-based; details: DLD-1, 72 h; summary of the method: as §1
HCT-8 [5] = test: Antiproliferative activity against human HCT8 cells at 10 uM after 72 hrs by MTT assay relative to control; assay type: functional
Summary of the method: (§2)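 Cells treated with or without compound at 10 μM for 72 h, proliferation measured by MTT (4 h, formazan in DMSO, 570 nm). Inhibition (%) relative to untreated cells; mean ± SD of three independent experiments.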

DLD-1 [6] = test: Antiproliferative activity against human DLD1 cells at 10 uM after 72 hrs by MTT assay relative to control; assay type: functional; summary of the method: as §2
[7] = Cytotoxicity against human CCD-841 cells after 72 hrs by MTT assay; assay type: cell-based; details: CCD-841, 72 h; summary of the method: as §1
[8] = Selectivity index, ratio of IC50 for human CCD-841 cells to IC50 for HCT8 human cells; assay type: toxicity; details: CCD-841 cells versus HCT8 cells, read-out: Ratio IC50
Summary of the method: (§3)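 Ratio of the CCD841 MTT IC50 to the HCT-8 or DLD-1 IC50, each IC50 from a 72 h MTT assay (570 nm), mean of three independent experiments.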

[9] = Selectivity index, ratio of IC50 for human CCD-841 cells to IC50 for DLD1 human cells; assay type: toxicity; details: CCD-841 cells versus DLD1 cells; summary of the method: as §3
HCT-8 [10] = test: Cell cycle arrest in human HCT8 cells assessed as accumulation at G0/G1 phase after 24 hrs by propidium iodide staining based flow cytometry; assay type: functional
HCT-8 [11] = test: Cell cycle arrest in human HCT8 cells assessed as accumulation at G1 phase at 2.5 uM after 24 hrs by propidium iodide staining based flow cytometry (reference value: 48.08%); assay type: functional
HCT-8 [12] = test: Cell cycle arrest in human HCT8 cells assessed as accumulation at S phase at 2.5 uM after 24 hrs by propidium iodide staining based flow cytometry (reference value: 36.19%); assay type: functional
HCT-8 [13] = test: Cell cycle arrest in human HCT8 cells assessed as accumulation at G2 phase at 2.5 uM after 24 hrs by propidium iodide staining based flow cytometry (reference value: 23.77%); assay type: functional
HCT-8 [14] = test: Cell cycle arrest in human HCT8 cells assessed as accumulation at G1 phase at 5 uM after 24 hrs by propidium iodide staining based flow cytometry (reference value: 48.08%); assay type: functional
HCT-8 [15] = test: Cell cycle arrest in human HCT8 cells assessed as accumulation at S phase at 5 uM after 24 hrs by propidium iodide staining based flow cytometry (reference value: 36.19%); assay type: functional
HCT-8 [16] = test: Cell cycle arrest in human HCT8 cells assessed as accumulation at G2 phase at 5 uM after 24 hrs by propidium iodide staining based flow cytometry (reference value: 23.77%); assay type: functional
HCT-8 [17] = test: Cell cycle arrest in human HCT8 cells assessed as accumulation at G1 phase at 10 uM after 24 hrs by propidium iodide staining based flow cytometry (reference value: 48.08%); assay type: functional
HCT-8 [18] = test: Cell cycle arrest in human HCT8 cells assessed as accumulation at S phase at 10 uM after 24 hrs by propidium iodide staining based flow cytometry (reference value: 36.19%); assay type: functional
HCT-8 [19] = test: Cell cycle arrest in human HCT8 cells assessed as accumulation at G2 phase at 10 uM after 24 hrs by propidium iodide staining based flow cytometry (reference value: 23.77%); assay type: functional
HCT-8 [20] = test: Induction of apoptosis in human HCT8 cells after 24 hrs by Annexin V-FITC/propidium iodide staining based flow cytometry; assay type: functional, cell-based
HCT-8 [21] = test: Induction of apoptosis in human HCT8 cells assessed as early apoptotic cells at 2.5 uM after 24 hrs by Annexin V-FITC/propidium iodide staining based flow cytometry (reference value: 0.25%); assay type: functional
HCT-8 [22] = test: Induction of apoptosis in human HCT8 cells assessed as late apoptotic cells at 2.5 uM after 24 hrs by Annexin V-FITC/propidium iodide staining based flow cytometry (reference value: 2.4%); assay type: functional
HCT-8 [23] = test: Induction of apoptosis in human HCT8 cells assessed as early apoptotic cells at 5 uM after 24 hrs by Annexin V-FITC/propidium iodide staining based flow cytometry (reference value: 0.25%); assay type: functional
HCT-8 [24] = test: Induction of apoptosis in human HCT8 cells assessed as late apoptotic cells at 5 uM after 24 hrs by Annexin V-FITC/propidium iodide staining based flow cytometry (reference value: 2.4%); assay type: functional
HCT-8 [25] = test: Induction of apoptosis in human HCT8 cells assessed as early apoptotic cells at 10 uM after 24 hrs by Annexin V-FITC/propidium iodide staining based flow cytometry (reference value: 0.25%); assay type: functional
HCT-8 [26] = test: Induction of apoptosis in human HCT8 cells assessed as late apoptotic cells at 10 uM after 24 hrs by Annexin V-FITC/propidium iodide staining based flow cytometry (reference value: 2.4%); assay type: functional
HCT-8 [27] = test: Induction of apoptosis in human HCT8 cells assessed as increase in cleaved caspase3 expression after 24 hrs by Western blotting analysis; assay type: functional, cell-based
Summary of the method: (§4)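 HCT-8 cells (1 × 10^6/well, six-well plates) left overnight, then given 0.1% DMSO or compound (0, 2.5, 5, 10 μM) for 24 h. Lysed 30 min at 4 °C, cleared at 15000 rpm, protein by BCA. 20 μg per lane on 7.5% SDS-PAGE, moved to PVDF, blocked in 5% milk/TBS-0.05% Tween 20. Probed for caspase 3, cleaved caspase 3, PARP, cleaved PARP and GAPDH; ECL detection.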

HCT-8 [28] = test: Induction of apoptosis in human HCT8 cells assessed as increase in cleaved PARP expression after 24 hrs by Western blotting analysis; assay type: functional, cell-based; summary of the method: as §4
HCT-8 [29] = test: Induction of reactive oxygen species generation in human HCT8 cells at 2.5 to 10 uM after 24 hrs by DCFH-DA staining based flow cytometry; assay type: functional, cell-based
Summary of the method: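 HCT-8 cells exposed to 0, 2.5, 5 or 10 μM for 24 h, loaded with 10 μM DCFH-DA at 37 °C for 20 min, washed three times in PBS. Intracellular ROS as DCF fluorescence by flow cytometry, Ex/Em 488/530 nm.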

HCT-8 [30] = test: Antitumor activity against human HCT8 cells xenografted in BALB/c mouse assessed as reduction in tumor volume at 60 mg/kg, ip administered daily for 32 days measured every 4 days during compound dosing; assay type: functional, organism-based
Summary of the method: (§5)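 Male BALB/c nude mice (5–6 weeks, 18–20 g) inoculated s.c. with 1 × 10^7 HCT-8 cells. At tumours of 180–200 mm³, mice randomized and dosed i.p. daily for 32 days with 60 mg/kg or an equal volume of Tween 80/PBS (5:95) vehicle. Caliper length and width every 4 days, TV = width² × length/2. Tumour weight and body weight also recorded; n = 6 per group, mean ± SD.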

HCT-8 [31] = test: Antitumor activity against human HCT8 cells xenografted in BALB/c mouse assessed as reduction in tumor weight at 60 mg/kg, ip administered daily for 32 days measured every 4 days during compound dosing relative to control; assay type: functional; set-up: scale not given: the % may be the effect or the level left; summary of the method: as §5
Mus musculus = test: Toxicity in BALB/c mouse xenografted with human HCT8 cells assessed as change in body weight at 60 mg/kg, ip administered daily for 32 days; assay type: organism-based; details: in vivo, 768 h; summary of the method: as §5

O=C(/C=C/c1cc(F)ccc1O)c1ccc(Cl)cc1
IC50 (HCT-8 [1]): 25.6 µM
IC50 (DLD-1 [2]): 13.2 µM
IC50 (HCT-8 [3]): 9.3 µM
IC50 (DLD-1 [4]): 8 µM

CC(=O)Oc1ccccc1C(=O)Oc1ccccc1/C=C/C(=O)c1ccc([N+](=O)[O-])cc1
Activity (HCT-8 [5]): >50%
Activity (DLD-1 [6]): >50%

CC(=O)Oc1ccccc1C(=O)Oc1ccccc1/C=C/C(=O)c1ccc(C)cc1
Activity (HCT-8 [5]): Active
Activity (DLD-1 [6]): Active

COc1cccc(/C=C/C(=O)c2ccc(Cl)cc2)c1OC(=O)c1ccccc1OC(C)=O
Activity (HCT-8 [5]): Active
Activity (DLD-1 [6]): Active

O=c1[nH]cc(F)c(=O)[nH]1 [FLUOROURACIL]
IC50 [7]: 35.7 µM

COc1ccc(OC(=O)c2ccccc2OC(C)=O)c(/C=C/C(=O)c2ccc(Cl)cc2)c1
Activity (HCT-8 [5]): >50%
Activity (DLD-1 [6]): >50%
IC50 (HCT-8 [1]): 2.4 µM
IC50 (DLD-1 [2]): 2.7 µM
IC50 [7]: 19.4 µM
selectivity ratio [8]: 8
selectivity ratio [9]: 7.2
Activity (HCT-8 [10]): Dose-dependent effect
Activity (HCT-8 [11]): 48.08%
Activity (HCT-8 [12]): 34.16%
Activity (HCT-8 [13]): 17.76%
Activity (HCT-8 [14]): 51.03%
Activity (HCT-8 [15]): 38.16%
Activity (HCT-8 [16]): 10.82%
Activity (HCT-8 [17]): 56.46%
Activity (HCT-8 [18]): 34.77%
Activity (HCT-8 [19]): 8.77%
Activity (HCT-8 [20]): Dose-dependent effect
Activity (HCT-8 [21]): 9.7%
Activity (HCT-8 [22]): 6.41%
Activity (HCT-8 [23]): 14.22%
Activity (HCT-8 [24]): 13.49%
Activity (HCT-8 [25]): 21.46%
Activity (HCT-8 [26]): 37.01%
Activity (HCT-8 [27]): Dose-dependent effect
Activity (HCT-8 [28]): Dose-dependent effect
Activity (HCT-8 [29]): Active
Activity (HCT-8 [30]): Active
Activity (HCT-8 [31]): 42%
Activity (Mus musculus): Non-Toxic

CC(=O)Oc1ccccc1C(=O)Oc1ccccc1/C=C/C(=O)c1ccc(Cl)cc1
Activity (HCT-8 [5]): >50%
Activity (DLD-1 [6]): >50%

COc1ccc(O)c(/C=C/C(=O)c2ccc(Cl)cc2)c1
IC50 (HCT-8 [1]): 19.7 µM
IC50 (DLD-1 [2]): 14.7 µM
IC50 (HCT-8 [3]): 6.3 µM
IC50 (DLD-1 [4]): 6.9 µM

CC(=O)Oc1ccccc1C(=O)Oc1ccc(Cl)cc1/C=C/C(=O)c1ccc(Cl)cc1
Activity (HCT-8 [5]): Active
Activity (DLD-1 [6]): Active

COc1ccc(C(=O)/C=C/c2ccccc2OC(=O)c2ccccc2OC(C)=O)cc1
Activity (HCT-8 [5]): Active
Activity (DLD-1 [6]): Active

COc1ccc(/C=C/C(=O)c2ccc(Cl)cc2)c(OC(=O)c2ccccc2OC(C)=O)c1
Activity (HCT-8 [5]): Active
Activity (DLD-1 [6]): Active

CC(=O)Oc1ccccc1C(=O)O [ASPIRIN]
IC50 (HCT-8 [1]): > 100 µM
IC50 (DLD-1 [2]): > 100 µM

CC(=O)Oc1ccccc1C(=O)Oc1ccc(Br)cc1/C=C/C(=O)c1ccc(Cl)cc1
Activity (HCT-8 [5]): Active
Activity (DLD-1 [6]): Active

CC(=O)Oc1ccccc1C(=O)Oc1ccc(C)cc1/C=C/C(=O)c1ccc(Cl)cc1
Activity (HCT-8 [5]): Active
Activity (DLD-1 [6]): Active

CC(=O)Oc1ccccc1C(=O)Oc1ccccc1/C=C/C(=O)c1ccc(Br)cc1
Activity (HCT-8 [5]): Active
Activity (DLD-1 [6]): Active

CC(=O)Oc1ccccc1C(=O)Oc1ccc(F)cc1/C=C/C(=O)c1ccc(Cl)cc1
Activity (HCT-8 [5]): >50%
Activity (DLD-1 [6]): >50%
IC50 (HCT-8 [1]): 2.7 µM
IC50 (DLD-1 [2]): 3.5 µM

CC(=O)Oc1ccccc1C(=O)Oc1ccccc1/C=C/C(=O)c1ccc(C#N)cc1
Activity (HCT-8 [5]): Active
Activity (DLD-1 [6]): Active
